Converted amounts (≈) assume the structure as drawn. Where a SMILES comes first, the peptide text is derived from it. Bridges are numbered along the chain shown (N, C = ends). [ ]: non-standard residue; d: D form. The star is where a group is joined. X1 = CC[C@H](C)CCCCC(=O)*; Dab = NCC[C@H](N)C(=O)O
Columns and labels:
[1] = system: Micrococcus luteus; assay: Antibacterial activity against Micrococcus luteus CMCC 28001 assessed as bacterial growth inhibition incubated for 18 to 24 hrs by microtiter broth dilution method; format: functional; settings: time 18-24 hrs
Outline: (§1)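 Log-phase cells (grown overnight at 37 °C, subcultured in MHB) diluted to 10^5 CFU/mL in MHB and mixed 1:1 with serial peptide dilutions prepared in 0.01% acetic acid/0.2% BSA. Incubated 37 °C for 18-24 h. MIC is the lowest concentration giving no growth by OD492. Reported as the average of 3-5 independent experiments.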

[2] = Therapeutic index, ratio of MHC10 for human RBC to geometric mean of peptide MIC for Escherichia coli O157:H7 CICC 21530; format: toxicity; settings: human red blood cells (RBC), pooled result: one value given for 11 cell lines, strains, targets or settings, read-out: TI
Outline: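 Therapeutic index = MHC (peptide concentration giving 10% hemolysis of human RBCs, 1 h, 37 °C, A540) divided by geometric mean of MICs from broth microdilution (10^5 CFU/mL in MHB, 37 °C, 18-24 h, OD492).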

[3] = system: Listeria monocytogenes; assay: Antibacterial activity against Listeria monocytogenes CICC 21633 assessed as bacterial growth inhibition incubated for 18 to 24 hrs by microtiter broth dilution method; format: functional; settings: time 18-24 hrs; outline: as §1
[4] = system: Salmonella paratyphi; assay: Antibacterial activity against Salmonella paratyphi A CICC 20501 assessed as bacterial growth inhibition incubated for 18 to 24 hrs by microtiter broth dilution method; format: functional, Salmonella enterica subsp. enterica serovar Paratyphi A; settings: Salmonella enterica, time 18-24 hrs
Outline: (§2)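 Log-phase bacteria grown at 37 °C in MHB, diluted to 10^5 CFU/mL, mixed 1:1 with serial peptide dilutions (peptide diluted in 0.01% acetic acid, 0.2% BSA); 37 °C for 18-24 h. MIC read by OD492 as lowest concentration giving no growth; mean of 3-5 independent experiments.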

[5] = system: Escherichia coli; assay: Antibacterial activity against Escherichia coli ATCC 25922 assessed as bacterial growth inhibition incubated for 18 to 24 hrs by microtiter broth dilution method; format: functional; settings: time 18-24 hrs; outline: as §1
[6] = system: Listeria monocytogenes; assay: Antibacterial activity against Listeria monocytogenes CICC 21662 assessed as bacterial growth inhibition incubated for 18 to 24 hrs by microtiter broth dilution method; format: functional; settings: time 18-24 hrs; outline: as §1
[7] = system: Erythrocyte; assay: Hemolytic activity against human red blood cells assessed as concentration required to cause 10% hemoglobin release measured after 1 hr by microplate reader analysis; format: ADME, cell-based
Outline: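 Fresh heparinized human RBCs washed three times in 10 mM PBS pH 7.4 and resuspended to about 1% (v/v) (5.4 × 10^8 cells/mL). Mixed 1:1 with peptide in PBS for 1 h at 37 °C, then centrifuged. Supernatant hemoglobin read at A540. PBS set as 0% and 0.1% Triton X-100 as 100% hemolysis. MHC is the concentration causing 10% hemolysis.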

[8] = system: Salmonella enterica; assay: Antibacterial activity against Salmonella choleraesuis ATCC 13312 assessed as bacterial growth inhibition incubated for 18 to 24 hrs by broth dilution method; format: functional; settings: time 18-24 hrs; outline: as §2
[9] = system: Pseudomonas fluorescens; assay: Antibacterial activity against Pseudomonas fluorescens CICC 21620 assessed as bacterial growth inhibition incubated for 18 to 24 hrs by microtiter broth dilution method; format: functional; settings: time 18-24 hrs; outline: as §1
[10] = system: Shigella flexneri; assay: Antibacterial activity against Shigella flexneri CMCC 51571 assessed as bacterial growth inhibition incubated for 18 to 24 hrs by microtiter broth dilution method; format: functional; settings: time 18-24 hrs; outline: as §1
[11] = system: Staphylococcus aureus; assay: Antibacterial activity against methicillin resistant Staphylococcus aureus ATCC 43300 assessed as bacterial growth inhibition incubated for 18 to 24 hrs by microtiter broth dilution method; format: functional; settings: time 18-24 hrs; outline: as §2
[12] = system: Escherichia coli; assay: Antibacterial activity against Escherichia coli O157:H7 CICC 21530 assessed as bacterial growth inhibition incubated for 18 to 24 hrs by microtiter broth dilution method; format: functional; settings: time 18-24 hrs; outline: as §2
[13] = system: Salmonella typhimurium; assay: Antibacterial activity against Salmonella typhimurium CMCC 51005 assessed as bacterial growth inhibition incubated for 18 to 24 hrs by microtiter broth dilution method; format: functional, Salmonella enterica subsp. enterica serovar Typhimurium; settings: Salmonella enterica, time 18-24 hrs; outline: as §1
[14] = system: Staphylococcus aureus; assay: Antibacterial activity against Staphylococcus aureus ATCC 29213 assessed as bacterial growth inhibition incubated for 18 to 24 hrs by microtiter broth dilution method; format: functional; settings: time 18-24 hrs; outline: as §1
[15] = system: Bacillus cereus; assay: Antibacterial activity against Bacillus cereus CMCC 63301 assessed as bacterial growth inhibition incubated for 18 to 24 hrs by microtiter broth dilution method; format: functional; settings: time 18-24 hrs; outline: as §1
[16] = system: Escherichia coli; assay: Antibacterial activity against Escherichia coli ATCC 35150 assessed as bacterial growth inhibition incubated for 18 to 24 hrs by microtiter broth dilution method; format: functional; settings: time 18-24 hrs; outline: as §1
[17] = system: Salmonella paratyphi; assay: Antibacterial activity against Salmonella paratyphi C CICC 21512 assessed as bacterial growth inhibition incubated for 18 to 24 hrs by microtiter broth dilution method; format: functional; settings: Salmonella enterica, time 18-24 hrs; outline: as §2
[18] = system: Salmonella enterica subsp. enterica serovar Paratyphi B; assay: Antibacterial activity against Salmonella paratyphi B CICC 21495 assessed as bacterial growth inhibition incubated for 18 to 24 hrs by microtiter broth dilution method; format: functional; settings: time 18-24 hrs; outline: as §2
[19] = system: Salmonella enteritidis; assay: Antibacterial activity against Salmonella enteritidis CICC 21527 assessed as bacterial growth inhibition incubated for 18 to 24 hrs by microtiter broth dilution method; format: functional, Salmonella enterica subsp. enterica serovar Enteritidis; settings: Salmonella enterica, time 18-24 hrs; outline: as §1
[20] = system: Vibrio parahaemolyticus; assay: Antibacterial activity against Vibrio parahaemolyticus CICC 21617 assessed as bacterial growth inhibition incubated for 18 to 24 hrs by broth dilution method; format: functional; settings: time 18-24 hrs; outline: as §1
[21] = system: Bacillus pumilus; assay: Antibacterial activity against Bacillus pumilus CMCC 63202 assessed as bacterial growth inhibition incubated for 18 to 24 hrs by microtiter broth dilution method; format: functional; settings: time 18-24 hrs; outline: as §1
[22] = system: Staphylococcus aureus; assay: Antibacterial activity against Staphylococcus aureus GIM 1.160 assessed as bacterial growth inhibition incubated for 18 to 24 hrs by microtiter broth dilution method; format: functional; settings: time 18-24 hrs; outline: as §1
[23] = system: Candida albicans; assay: Antifungal activity against Candida albicans ATCC 10231 assessed as fungal growth inhibition incubated for 18 to 24 hrs by microtiter broth dilution method; format: functional; settings: time 18-24 hrs; outline: as §1

| SMILES | MIC [1] [µM] | MIC [4] [µM] | MIC [5] [µM] | MHC10 [7] [µM] | MIC [8] [µM] | MIC [9] [µM] | MIC [10] [µM] | MIC [11] [µM] | MIC [12] [µM] | MIC [13] [µM] | MIC [15] [µM] | MIC [16] [µM] | MIC [17] [µM] | MIC [18] [µM] | MIC [19] [µM] | MIC [20] [µM] | MIC [21] [µM] | MIC [22] [µM] | MIC [23] [µM] | also measured |
| --- | --- | --- | --- | --- | --- | --- | --- | --- | --- | --- | --- | --- | --- | --- | --- | --- | --- | --- | --- | --- |
| CC[C@H](C)CCCCC(=O)N[C@@H](CCN)C(=O)N[C@H](C(=O)N[C@@H](CCN)C(=O)N[C@H]1CCNC(=O)[C@H]([C@@H](C)O)NC(=O)[C@H](CCN)NC(=O)[C@H](CCN)NC(=O)[C@H](CC(C)C)NC(=O)[C@@H](Cc2ccccc2)NC(=O)[C@H](CCN)NC1=O)[C@@H](C)O (X1-[Dab]T[Dab][Dab][Dab][dF]L[Dab][Dab]T; lactam 4-C) | > 98.3 | 0.77 (≈ 0.927 µg/mL) | 0.38 (≈ 0.457 µg/mL) | > 98.34 | 1.54 (≈ 1.85 µg/mL) | 49.2 (≈ 59.2 µg/mL) | 0.77 (≈ 0.927 µg/mL) | > 98.3 | 3.07 (≈ 3.69 µg/mL) | 0.77 (≈ 0.927 µg/mL) | 49.2 (≈ 59.2 µg/mL) | 1.54 (≈ 1.85 µg/mL) | 3.07 (≈ 3.69 µg/mL) | 1.54 (≈ 1.85 µg/mL) | 1.54 (≈ 1.85 µg/mL) | 0.77 (≈ 0.927 µg/mL) | 49.2 (≈ 59.2 µg/mL) | 49.2 (≈ 59.2 µg/mL) | 49.2 (≈ 59.2 µg/mL) | selectivity ratio [2]: 165; MIC [3]: 12.3 µM (≈ 14.8 µg/mL); MIC [6]: 24.6 µM (≈ 29.6 µg/mL); MIC [14]: 49.2 µM (≈ 59.2 µg/mL) |
| CN[C@H](CC(C)C)C(=O)N[C@H]1C(=O)N[C@@H](CC(N)=O)C(=O)N[C@H]2C(=O)N[C@H]3C(=O)N[C@H](C(=O)N[C@H](C(=O)O)c4cc(O)cc(O)c4-c4cc3ccc4O)[C@H](O)c3ccc(c(Cl)c3)Oc3cc2cc(c3O[C@@H]2O[C@H](CO)[C@@H](O)[C@H](O)[C@H]2O[C@H]2C[C@](C)(N)[C@H](O)[C@H](C)O2)Oc2ccc(cc2Cl)[C@H]1O [VANCOMYCIN] | 0.69 (≈ 1 µg/mL) | > 88.3 | 88.3 (≈ 128 µg/mL) | > 88.32 | > 88.3 | 0.35 (≈ 0.507 µg/mL) | 88.3 (≈ 128 µg/mL) | 1.38 (≈ 2 µg/mL) | > 88.3 | > 88.3 | 0.17 (≈ 0.246 µg/mL) | > 88.3 | 88.3 (≈ 128 µg/mL) | 88.3 (≈ 128 µg/mL) | 44.2 (≈ 64 µg/mL) | 88.3 (≈ 128 µg/mL) | 0.35 (≈ 0.507 µg/mL) | 1.38 (≈ 2 µg/mL) | > 88.3 |  |

Source: ChEMBL document CHEMBL4765236, “Insights into the Antimicrobial Activity and Cytotoxicity of Engineered α-Helical Peptide Amphiphiles” (J Med Chem, 2016)
